Test results published in ChEMBL document CHEMBL1154240, “Molecular-targeted antitumor agents. 19. Furospongolide from a marine Lendenfeldia sp. sponge inhibits hypoxia-inducible factor-1 activation in breast tumor cells” (J Nat Prod, 2008).
The source made the active and inactive calls. No cut-off for these calls is given here.

Key:
T47D [1] = assay: Cytotoxicity against human T47D cells under normoxic condition after 48 hrs by natural red method; type: functional, cell-based
Method in brief: (§1)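 Cells plated at 30,000/well in DMEM/F12 with 10% FCS and antibiotics and left overnight, then given compound in serum-free DMEM/F12. After a 30 min pre-exposure, incubation ran 48 h under normoxia (5% CO2/95% air) or hypoxia (1% O2/5% CO2/94% N2). Viability was read by neutral red, expressed as % inhibition, from one experiment in triplicate.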

T47D [2] = assay: Cytotoxicity against human T47D cells under hypoxic condition after 48 hrs by natural red method; type: functional, cell-based; method in brief: as §1
PC-3 [3] = assay: Cytotoxicity against human PC3 cells under normoxic condition after 48 hrs by natural red method; type: functional, cell-based; details: PC-3, 48 h; method in brief: as §1
MCF7 [4] = assay: Cytotoxicity against human MCF7 cells under hypoxic condition after 48 hrs by natural red method; type: functional, cell-based; details: MCF7, 48 h; method in brief: as §1
MDA-MB-231 [5] = assay: Cytotoxicity against human MDA-MB-231 cells under normoxic condition after 48 hrs by natural red method; type: functional, cell-based; details: MDA-MB-231, 48 h; method in brief: as §1
[6] = molecular target: T1, Hypoxia inducible factors; HIF-1-alpha, HIF-2-alpha (Homo sapiens, UniProt Q16665+Q99814); assay: Inhibition of hypoxia-induced HIF1 activation in human PC3 cells after 16 hrs by pTK-HRE3-luciferase reporter gene assay; type: cell-based; details: pc-3
Method in brief: (§2)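 Cells transiently transfected with the pHRE-TK-Luc reporter (HIF-1) or the CMV-driven pGL3-Control plasmid, given compound, then exposed for 16 h to hypoxia (1% O2/5% CO2/94% N2, 37°C) or 10 μM 1,10-phenanthroline. Luciferase read-out: % inhibition = (1 − treated/induced light output) × 100. One experiment in triplicate.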

MDA-MB-231 [7] = assay: Cytotoxicity against human MDA-MB-231 cells under hypoxic condition after 48 hrs by natural red method; type: functional, cell-based; details: MDA-MB-231, 48 h; method in brief: as §1
[8] = molecular target: T1, Hypoxia inducible factors; HIF-1-alpha, HIF-2-alpha; assay: Inhibition of 1,10-phenanthroline-induced HIF1 activation in human T47D cells after 16 hrs by pTK-HRE3-luciferase reporter gene assay; type: cell-based; method in brief: as §2
[9] = molecular target: T1, Hypoxia inducible factors; HIF-1-alpha, HIF-2-alpha; assay: Inhibition of hypoxia-induced HIF1 activation in human T47D cells after 16 hrs by pTK-HRE3-luciferase reporter gene assay; type: cell-based; method in brief: as §2
[10] = molecular target: T1, Hypoxia inducible factors; HIF-1-alpha, HIF-2-alpha; assay: Inhibition of 1,10-phenanthroline-induced HIF1 activation in human PC3 cells after 16 hrs by pTK-HRE3-luciferase reporter gene assay; type: cell-based; details: pc-3; method in brief: as §2
PC-3 [11] = assay: Cytotoxicity against human PC3 cells under hypoxic condition after 48 hrs by natural red method; type: functional, cell-based; details: PC-3, 48 h; method in brief: as §1
MCF7 [12] = assay: Cytotoxicity against human MCF7 cells under normoxic condition after 48 hrs by natural red method; type: functional, cell-based; details: MCF7, 48 h; method in brief: as §1
[13] = molecular target: Hypoxia-inducible factor 1-alpha (Homo sapiens) (UniProt Q16665); assay: Inhibition of 1,10-phenanthroline-induced nuclear HIF1alpha in human T47D cells at 10 uM after 4 hrs by Western blot analysis; type: cell-based
T47D [14] = assay: Inhibition of 1,10-phenanthroline-induced VEGF secretion in human T47D cells at 30 uM after 16 hrs by ELISA; type: functional, cell-based
Method in brief: (§3)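 T47D plated at 356,000 cells/well and left overnight at 37°C. Compound added in serum-free DMEM/F12 for 30 min under air, then 16 h under hypoxia (1% O2/5% CO2/94% N2) or with 10 μM 1,10-phenanthroline. Secreted VEGF in conditioned medium was measured by ELISA and normalized to total lysate protein (BCA).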

T47D [15] = assay: Inhibition of hypoxia-induced VEGF secretion in human T47D cells after 16 hrs by ELISA; type: functional, cell-based; method in brief: as §3
T47D [16] = assay: Cytotoxicity against human T47D cells under hypoxic conditions at 30 uM after 48 hrs by natural red method; type: functional; method in brief: as §1
T47D [17] = assay: Inhibition of electron transport protein complex 4 in human T47D cells assessed as decrease in oxygen consumption at 30 uM pretreated for 2 hrs before TMPD/ascorbate addition by mitochondrial respiration assay; type: cell-based
Method in brief: (§4)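 T47D cells permeabilized with 30 μM digitonin in Clark-electrode chamber containing buffer of 20 mM HEPES pH 7.3, 120 mM KCl, 2 mM KH2PO4, 2 mM MgCl2, 1 mM EGTA, 0.3% fat-free BSA. Substrates: 5 mM pyruvate + 5 mM malate (complex I), 5 mM succinate (complex II), 5 mM ascorbate + 0.2 mM TMPD (complex IV); rotenone and antimycin A as inhibitors. Oxygen consumption monitored.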

T47D [18] = assay: Inhibition of electron transport protein complex 3 in human T47D cells assessed as decrease in oxygen consumption at 30 uM pretreated for 2 hrs before succinate addition by mitochondrial respiration assay; type: cell-based; method in brief: as §4
T47D [19] = assay: Inhibition of cellular respiration in human T47D cells assessed as oxygen consumption at 10 uM; type: functional
Method in brief: (§5)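 Intact T47D cells (5×10^6, equilibrated to 30°C) in 1 mL serum- and antibiotic-free DMEM/F12, with 17.5 mM glucose as substrate, in a Clark-type oxygen electrode. After 15 min baseline, compound in isopropyl alcohol injected at 3 min intervals. Oxygen consumption measured in triplicate; one-way ANOVA with Bonferroni post test.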

[20] = molecular target: Aryl hydrocarbon receptor nuclear translocator (Homo sapiens) (UniProt P27540); assay: Inhibition of hypoxia-induced nuclear HIF1beta in human T47D cells at 10 uM after 4 hrs by Western blot analysis; type: cell-based
T47D [21] = assay: Inhibition of electron transport protein complex 1 in human T47D cells assessed as decrease in oxygen consumption at 30 uM pretreated for 2 hrs before malate and pyruvate addition by mitochondrial respiration assay; type: cell-based; method in brief: as §4
T47D [22] = assay: Inhibition of cellular respiration in human T47D cells assessed as oxygen consumption at 30 uM; type: functional, cell-based; method in brief: as §5
[23] = molecular target: Hypoxia-inducible factor 1-alpha (Homo sapiens) (UniProt Q16665); assay: Inhibition of hypoxia-induced nuclear HIF1alpha in human T47D cells at 10 uM after 4 hrs by Western blot analysis; type: cell-based
[24] = molecular target: T1, Hypoxia inducible factors; HIF-1-alpha, HIF-2-alpha; assay: Inhibition of hypoxia-induced HIF1 activation in human T47D cells at 30 uM after 16 hrs by pTK-HRE3-luciferase reporter gene assay; type: cell-based; method in brief: as §2
T47D [25] = assay: Inhibition of electron transport protein complex 2 in human T47D cells assessed as decrease in oxygen consumption at 30 uM pretreated for 2 hrs before succinate addition by mitochondrial respiration assay; type: cell-based; method in brief: as §4
[26] = Selectivity for inhibition of hypoxia-induced HIF1 activation in human T47D cells over cytotoxicity to human T47D cells; type: toxicity, cell-based
[27] = Selectivity ratio of IC50 for inhibition of hypoxia-induced HIF1 activation in human T47D cells to IC50 for cytotoxicity to human T47D cells; type: toxicity, cell-based; details: read-out: Ratio IC50

Sequence of Hypoxia-inducible factor 1-alpha (Homo sapiens) (Q16665 whole entry, looked up): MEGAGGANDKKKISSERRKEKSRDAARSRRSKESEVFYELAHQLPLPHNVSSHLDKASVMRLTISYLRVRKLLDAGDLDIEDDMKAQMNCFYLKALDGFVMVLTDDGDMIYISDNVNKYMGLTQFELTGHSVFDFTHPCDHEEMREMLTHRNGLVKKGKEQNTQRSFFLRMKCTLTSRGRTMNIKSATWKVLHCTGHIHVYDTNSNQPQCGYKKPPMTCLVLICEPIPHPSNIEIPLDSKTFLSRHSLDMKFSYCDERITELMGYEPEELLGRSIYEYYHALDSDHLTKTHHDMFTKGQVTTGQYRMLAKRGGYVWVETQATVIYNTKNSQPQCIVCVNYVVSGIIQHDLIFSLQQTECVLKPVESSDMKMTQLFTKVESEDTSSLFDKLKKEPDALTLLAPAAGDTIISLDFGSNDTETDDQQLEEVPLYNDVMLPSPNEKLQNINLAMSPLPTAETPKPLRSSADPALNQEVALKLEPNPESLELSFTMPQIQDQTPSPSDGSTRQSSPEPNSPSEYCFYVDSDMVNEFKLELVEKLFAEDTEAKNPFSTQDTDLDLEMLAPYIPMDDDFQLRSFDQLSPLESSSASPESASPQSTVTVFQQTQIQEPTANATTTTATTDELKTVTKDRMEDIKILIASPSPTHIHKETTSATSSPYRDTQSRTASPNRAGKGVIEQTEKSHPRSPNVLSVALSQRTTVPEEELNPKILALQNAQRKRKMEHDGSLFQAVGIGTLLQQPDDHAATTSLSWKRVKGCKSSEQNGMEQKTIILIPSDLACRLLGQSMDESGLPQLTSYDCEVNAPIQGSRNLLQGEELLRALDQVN
Sequence of Aryl hydrocarbon receptor nuclear translocator (Homo sapiens) (P27540 whole entry): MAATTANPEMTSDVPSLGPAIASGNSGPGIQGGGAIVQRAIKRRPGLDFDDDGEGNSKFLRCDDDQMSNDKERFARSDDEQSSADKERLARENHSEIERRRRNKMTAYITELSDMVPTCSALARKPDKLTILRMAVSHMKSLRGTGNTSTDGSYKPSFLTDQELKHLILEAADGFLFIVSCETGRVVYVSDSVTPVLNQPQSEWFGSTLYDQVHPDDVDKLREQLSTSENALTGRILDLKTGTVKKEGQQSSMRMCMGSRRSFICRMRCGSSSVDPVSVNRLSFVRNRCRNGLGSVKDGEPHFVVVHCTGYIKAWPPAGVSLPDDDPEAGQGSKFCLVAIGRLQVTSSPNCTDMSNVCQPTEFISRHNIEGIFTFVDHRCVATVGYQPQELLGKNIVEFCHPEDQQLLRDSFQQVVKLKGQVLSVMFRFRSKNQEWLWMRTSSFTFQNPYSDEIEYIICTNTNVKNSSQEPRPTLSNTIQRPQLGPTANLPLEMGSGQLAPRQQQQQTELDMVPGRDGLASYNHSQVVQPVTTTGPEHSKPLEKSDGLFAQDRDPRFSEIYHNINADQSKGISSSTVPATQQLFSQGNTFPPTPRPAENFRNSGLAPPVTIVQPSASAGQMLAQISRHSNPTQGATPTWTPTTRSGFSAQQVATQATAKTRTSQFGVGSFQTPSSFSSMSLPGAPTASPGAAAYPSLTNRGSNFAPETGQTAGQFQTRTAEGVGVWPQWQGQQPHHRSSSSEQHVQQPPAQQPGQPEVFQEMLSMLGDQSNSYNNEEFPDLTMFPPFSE

SMILES	IC50 (T47D [1])	IC50 (T47D [2])	IC50 (PC-3 [3])	IC50 (MCF7 [4])	IC50 (MDA-MB-231 [5])	IC50 [6]	IC50 (MDA-MB-231 [7])	IC50 [8]	IC50 [9]	IC50 [10]	IC50 (PC-3 [11])	IC50 (MCF7 [12])	further results
CC(=O)C1=CC[C@H]2[C@]3(C)CC[C@H]4C(C)(C)CCC[C@]4(CO)[C@H]3CC(=O)[C@]2(C)[C@H]1C=O	1200 nM	1800 nM	800 nM	600 nM	300 nM	900 nM	300 nM	200 nM	500 nM	1000 nM	1100 nM	600 nM	–
COC(=O)[C@]12CCCC(C)(C)[C@@H]1CC[C@@]1(C)[C@@H]3CC=C(C(C)=O)[C@H](C=O)[C@@]3(C)C(=O)C[C@@H]12	5500 nM	10800 nM	6400 nM	6800 nM	1900 nM	7700 nM	2000 nM	1000 nM	2700 nM	9000 nM	10200 nM	6100 nM	–
C/C(=C\CCc1ccoc1)CC/C=C(\C)CCCC1=CC(=O)OC1 [FUROSPONGOLIDE]	14000 nM	> 30000 nM	> 30000 nM	> 30000 nM	> 30000 nM	> 30000 nM	> 30000 nM	10900 nM	2900 nM	> 30000 nM	> 30000 nM	29000 nM	inhibition [13]: inactive; inhibition (T47D [14]): inactive; inhibition (T47D [15]): Dose-dependent effect; inhibition at 30 µM (T47D [16]): 26%; Activity (T47D [17]): inactive; Activity (T47D [18]): inactive; inhibition at 10 µM (T47D [19]): 38%; inhibition [20]: Active; Activity (T47D [21]): Active; inhibition (T47D [22]): Active; inhibition [23]: Active; inhibition [24]: 97%; Activity (T47D [25]): inactive; selectivity ratio [26]: > 10
CC(=O)C1=CC[C@H]2[C@]3(C)CC[C@H]4C(C)(C)CCC[C@]4(CO)[C@H]3C[C@H](O)[C@]2(C)[C@H]1C=O	1000 nM	1600 nM	–	700 nM	–	500 nM	–	200 nM	400 nM	800 nM	900 nM	–	selectivity ratio [27]: 3
